ChEMBL document CHEMBL1944532, “Synthesis and evaluation of anticancer activity of some novel 6-aryl-2-(p-sulfamylphenyl)-pyridazin-3(2H)-ones” (Eur J Med Chem, 2012)
The source made the active and inactive calls. The calls are words filed in the database; no cut-off is given here.

Assays:
UACC-62 [1] = test: Cytotoxicity against human UACC62 cells assessed as cell growth at 10 uM after 48 hrs by SRB assay; assay type: functional; details: UACC-62, 48 h, read-out: Activity
How it was run: (§1)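 NCI primary one-dose screen at 10^-5 M against the full panel of about 60 human tumour cell lines, run to the NCI Drug Evaluation Branch protocol.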

SF-295 = test: Cytotoxicity against human SF295 cells assessed as cell growth at 10 uM after 48 hrs by SRB assay; assay type: functional; details: SF-295, 48 h, read-out: Activity
How it was run: (§2)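 NCI primary single-dose screen at 10^-5 M against the full panel of about 60 human tumor cell lines. Cells were in RPMI-1640 with 5% fetal calf serum and 2 mM L-glutamine and preincubated 24 h. Compound was given in DMSO with 48 h exposure. Growth was estimated by sulforhodamine B protein assay.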

SK-MEL-28 [2] = test: Cytotoxicity against human SK-MEL-28 cells assessed as cell growth at 10 uM after 48 hrs by SRB assay; assay type: functional; details: SK-MEL-28, 48 h, read-out: Activity; how it was run: as §1
HT-29 = test: Cytotoxicity against human HT-29 cells after 48 hrs by SRB assay; assay type: functional; details: HT-29, 48 h
How it was run: (§3)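 NCI ~60-line panel in RPMI-1640 with 5% fetal calf serum and 2 mM L-glutamine, pre-incubated 24 h. Compound in DMSO tested at five 10-fold concentrations (10^-4 to 10^-8 M) with 48 h continuous exposure. Growth measured by sulforhodamine B protein assay. GI50 (50% net growth inhibition), TGI (total inhibition) and LC50 (50% net cell death) derived from dose-response.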

MDA-MB-231 = test: Cytotoxicity against human MDA-MB-231 cells assessed as cell growth at 10 uM after 48 hrs by SRB assay; assay type: functional; details: MDA-MB-231, 48 h, read-out: Activity; how it was run: as §2
UACC-62 [3] = test: Antitumor activity against human UACC62 cells implanted in mouse dosed qd for 4 days by formazan dye-based hollow fiber assay; assay type: functional, organism-based
How it was run: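 Cells grown inside polyvinylidene fluoride hollow fibers; each line implanted into both intraperitoneal and subcutaneous compartments in mice. Compound given ip at two doses on a QD x 4 schedule. Fibers then recovered and viable cell mass measured by formazan dye conversion. Scored 2 per dose giving ≥50% reduction in viable cell mass (%T/C 50).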

CAKI-1 [4] = test: Cytotoxicity against human Caki1 cells after 48 hrs by SRB assay; assay type: functional; details: CAKI-1, 48 h; how it was run: as §3
SK-MEL-5 = test: Cytotoxicity against human SK-MEL-5 cells after 48 hrs by SRB assay; assay type: functional; details: SK-MEL-5, 48 h
How it was run: (§4)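 NCI 60-cell-line five-dose screen. Cells were grown in 1640 medium with 5% fetal calf serum and 2 mM L-glutamine, with inoculum density set by cell line, and pre-incubated 24 h. Compound in DMSO was added at 10^-4 to 10^-8 M (10-fold steps) with 48 h continuous exposure. Growth was read by SRB protein assay, and GI50, TGI and LC50 were derived from dose-response.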

SK-MEL-28 [5] = test: Cytotoxicity against human SK-MEL-28 cells after 48 hrs by SRB assay; assay type: functional; details: SK-MEL-28, 48 h; how it was run: as §4
MDA-MB-468 = test: Cytotoxicity against human MDA-MB-468 cells after 48 hrs by SRB assay; assay type: functional; details: MDA-MB-468, 48 h
How it was run: (§5)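 NCI five-dose screen on the ~60-line human tumor panel. Cells grown in RPMI-1640 with 5% fetal calf serum and 2 mM L-glutamine, seeded at line-dependent density and preincubated 24 h. Compound added from DMSO at 10-fold dilutions from 10^-4 to 10^-8 M, continuous exposure 48 h. Growth read by sulforhodamine B protein stain. GI50, TGI and LC50 derived per line.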

NCI-H522 = test: Cytotoxicity against human NCI-H522 cells after 48 hrs by SRB assay; assay type: functional; details: NCI-H522, 48 h; how it was run: as §5
SK-MEL-2 = test: Cytotoxicity against human SK-MEL-2 cells assessed as cell growth at 10 uM after 48 hrs by SRB assay; assay type: functional; details: SK-MEL-2, 48 h, read-out: Activity; how it was run: as §1
CAKI-1 [6] = test: Cytotoxicity against human Caki1 cells assessed as cell growth at 10 uM after 48 hrs by SRB assay; assay type: functional; details: CAKI-1, 48 h, read-out: Activity
How it was run: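 NCI primary single-dose screen at 10^-5 M against the ~60 human tumour cell line panel. Cells grown in RPMI-1640 with 5% fetal calf serum and 2 mM L-glutamine and pre-incubated 24 h before compound addition. Compound added from DMSO solution with 48 h exposure. Growth read by sulforhodamine B protein staining.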

LOX IMVI = test: Cytotoxicity against human LOXIMVI cells after 48 hrs by SRB assay; assay type: functional; how it was run: as §5

## CCc1ccc(-c2ccc(=O)n(-c3ccc(S(N)(=O)=O)cc3)n2)cc1
UACC-62 [1]
  growth at 10 µM: 38.5%
SF-295
  growth at 10 µM: 18.4%
SK-MEL-28 [2]
  growth at 10 µM: 49.4%
HT-29
  LC50: > 100000 nM
HT-29; read-out: GI50
  GI50: 436 nM
HT-29; read-out: pGI50 (converted)
  GI50: 437 nM
HT-29; read-out: pTGI
  TGI: > 100000 nM
MDA-MB-231
  growth at 10 µM: 66.8%
UACC-62 [3]
  Activity: inactive
CAKI-1 [4]
  LC50 (concentration causing 50% net cell death): > 100000 nM
CAKI-1 [4]; read-out: GI50
  GI50: 2730 nM
CAKI-1 [4]; read-out: pGI50 (converted)
  GI50: 2750 nM
CAKI-1 [4]; read-out: pTGI
  TGI: > 100000 nM
SK-MEL-5
  LC50: > 100000 nM
SK-MEL-5; read-out: GI50
  GI50: 453 nM
SK-MEL-5; read-out: pGI50 (converted)
  GI50: 457 nM
SK-MEL-5; read-out: pTGI (converted)
  TGI: 7590 nM
SK-MEL-28 [5]
  LC50: > 100000 nM
SK-MEL-28 [5]; read-out: GI50
  GI50: 1370 nM
SK-MEL-28 [5]; read-out: pGI50 (converted)
  GI50: 1380 nM
SK-MEL-28 [5]; read-out: pTGI
  TGI: > 100000 nM
MDA-MB-468
  LC50: > 100000 nM
MDA-MB-468; read-out: GI50
  GI50: 3180 nM
MDA-MB-468; read-out: pGI50 (converted)
  GI50: 3160 nM
MDA-MB-468; read-out: pTGI
  TGI: > 100000 nM
NCI-H522
  LC50: > 100000 nM
NCI-H522; read-out: GI50
  GI50: 96.6 nM
NCI-H522; read-out: pGI50 (converted)
  GI50: 95.5 nM
NCI-H522; read-out: pTGI (converted)
  TGI: 631 nM
SK-MEL-2
  growth at 10 µM: 1.5%
CAKI-1 [6]
  growth at 10 µM: 36.6%
LOX IMVI
  LC50: > 100000 nM
LOX IMVI; read-out: GI50
  GI50: 5270 nM
LOX IMVI; read-out: pGI50 (converted)
  GI50: 5250 nM
LOX IMVI; read-out: pTGI
  TGI: > 100000 nM
